Measured values: ChEMBL document CHEMBL3352274, “Oxadiazoles and thiadiazoles: novel α-glucosidase inhibitors” (Bioorg Med Chem, 2014)

Key:
[1] = Inhibition of alpha-glucosidase (unknown origin) using p-nitrophenyl-alpha-D-glucopyranoside substrate measured up to 30 mins by multiplate spectrophotometry; parameters: species or system Homo sapiens
In short: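 Enzyme 0.2 U/mL in phosphate buffered saline, preincubated with test compounds at various concentrations, 15 min, 37 °C. Assay in 0.1 M phosphate buffer pH 6.8 at 37 °C. Triplicate reactions, acarbose as standard. % inhibition = 100 − (OD test/OD control) × 100. IC50 by enzyme kinetics fitting.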

[2] = (§1) Inhibition of snake venom phosphodiesterase 1 using bis(p-nitrophenyl) phosphate substrate after 30 mins by spectrophotometry; parameters: species or system Serpentes
In short: (§2)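 Assayed in 33 mM Tris–HCl buffer (pH 8.8) with 30 mM Mg-acetate as co-factor, 0.000742 U of enzyme and 0.33 mM substrate. After 30 min of incubation, activity was followed at 37 °C as p-nitrophenol release at 410 nm. Initial rates were taken as change in OD/min. All reactions were run in triplicate, with EDTA as positive control.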

[3] = tested on: Serpentes; test: as §1; parameters: concentration or dose not given beside the values; in short: as §2
[4] = biological target: Carbonic anhydrase 2 (Bos taurus) (UniProt P00921); test: Inhibition of carbonic anhydrase 2 (unknown origin) using 4-NPA substrate after 15 mins by spectrophotometry
[5] = Non-competitive inhibition of alpha-glucosidase (unknown origin) by Lineweaver-Burk plot; parameters: species or system Homo sapiens
In short: (§3)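 Mode of inhibition from Lineweaver–Burk plots (1/rate vs 1/substrate concentration) at varying inhibitor concentrations, tracking Km and Vmax. Ki from secondary re-plots of Lineweaver–Burk slopes vs inhibitor concentration and from Dixon plots (1/rate vs inhibitor concentration). Each point mean of three experiments.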

[6] = tested on: 3T3; test: Cytotoxicity against […] 3T3 cells by MTT assay; details: Mus musculus, NIH3T3
[7] = Competitive inhibition of alpha-glucosidase (unknown origin) by Lineweaver-Burk plot; parameters: species or system Homo sapiens; in short: as §3

| SMILES | IC50 [1] | IC50 ([1]; read-out: IC50) [µM] | other results |
| --- | --- | --- | --- |
| COc1cccc(C(=O)CSc2nnc(-c3ccc(Cl)cc3)o2)c1 | Not Active |  |  |
| O=C(CSc1nnc(-c2ccccc2)o1)c1cccc(Cl)c1 | Not Active |  |  |
| O=C(CSc1nnc(-c2cccnc2)o1)c1ccc(Br)cc1 | Not Active |  |  |
| COc1ccccc1C(=O)CSc1nnc(SCC(=O)c2ccccc2OC)s1 |  | 94.3 |  |
| O=C(CSc1nnc(-c2cccnc2)o1)c1cccc(O)c1 | Not Active |  |  |
| O=C(CSc1nnc(-c2ccc(Cl)cc2)o1)c1ccc(-c2ccccc2)cc1 | Not Active |  |  |
| O=C(CSc1nnc(SCC(=O)c2ccc([N+](=O)[O-])cc2)s1)c1ccc([N+](=O)[O-])cc1 | Not Active |  |  |
| COc1ccccc1C(=O)CSc1nnc(-c2ccc(Cl)cc2)o1 |  | 81.6 |  |
| O=C(CSc1nnc(SCC(=O)c2ccc(Cl)cc2)s1)c1ccc(Cl)cc1 | Not Active |  |  |
| O=C(CSc1nnc(-c2ccccc2)o1)c1ccc(Br)cc1 | Not Active |  |  |
| O=C(CSc1nnc(-c2cccnc2)o1)c1ccc(-c2ccccc2)cc1 |  | 125 |  |
| O=C(CSc1nnc(-c2cccnc2)o1)c1cc2ccccc2oc1=O | Not Active |  |  |
| O=C(CSc1nnc(-c2cccnc2)o1)c1cccc(F)c1 | Not Active |  |  |
| O=C(CSc1nnc(-c2ccccc2)o1)c1ccc(Cl)cc1 | Not Active |  |  |
| O=C(CSc1nnc(-c2ccc(Cl)cc2)o1)c1cccc(F)c1 |  | 49.1 |  |
| COc1cccc(C(=O)CSc2nnc(-c3ccccc3)o2)c1 |  | 184 |  |
| O=C(CSc1nnc(-c2ccc(Cl)cc2)o1)c1cccc(O)c1 |  | 24.1 | IC50 [2]: Not Active; inhibition [3]: 26%; IC50 [4]: Not Active; inhibition [4]: 9%; Ki [5]: 12 µM; IC50 [6]: > 30 µM |
| O=C(CSc1nnc(-c2ccc(OCc3ccccc3)cc2)o1)c1cccc(O)c1 |  | 17.9 | IC50 [2]: Not Active; inhibition [3]: 1.8%; IC50 [4]: Not Active; inhibition [4]: 48.2%; Ki [5]: 11.2 µM; IC50 [6]: > 30 µM |
| COc1ccc(C(=O)CSc2nnc(SCC(=O)c3ccc(OC)cc3)s2)cc1 | Not Active |  |  |

| SMILES | IC50 [1] | IC50 ([1]; read-out: IC50) [µM] | other results |
| --- | --- | --- | --- |
| O=C(CSc1nnc(-c2cccnc2)o1)c1ccc([N+](=O)[O-])cc1 | Not Active |  |  |
| COc1ccc(C(=O)CSc2nnc(-c3ccccc3)o2)cc1 | Not Active |  |  |
| C[C@H]1O[C@H](O[C@H]2[C@H](O)[C@@H](O)[C@@H](O[C@H]3[C@H](O)[C@@H](O)C(O)O[C@@H]3CO)O[C@@H]2CO)[C@H](O)[C@@H](O)[C@@H]1N[C@H]1C=C(CO)[C@@H](O)[C@H](O)[C@H]1O (some centres undefined) [ACARBOSE] |  | 937 | Ki [7]: 890 µM |
| O=C(CSc1nnc(SCC(=O)c2ccc(Br)cc2)s1)c1ccc(Br)cc1 |  | 166 |  |
| O=C(CSc1nnc(-c2ccc(Cl)cc2)o1)c1cc2ccccc2oc1=O | Not Active |  |  |
| O=C(CSc1nnc(-c2ccccc2)o1)c1ccc(Cl)c(Cl)c1 |  | 74.2 |  |
| COc1ccc(C(=O)CSc2nnc(-c3ccc(Cl)cc3)o2)cc1 | Not Active |  |  |
| O=C(CSc1nnc(-c2ccc(Cl)cc2)o1)c1ccc(Cl)cc1 | Not Active |  |  |
| O=C(CSc1nnc(-c2ccccc2)o1)c1cccc(F)c1 | Not Active |  |  |
| O=C(CSc1nnc(-c2ccc(Cl)cc2)o1)c1cccc(Cl)c1 | Not Active |  |  |
| O=C(CSc1nnc(SCC(=O)c2ccc(Cl)c(Cl)c2)s1)c1ccc(Cl)c(Cl)c1 | Not Active |  |  |
| O=C(CSc1nnc(SCC(=O)c2ccc(-c3ccccc3)cc2)s1)c1ccc(-c2ccccc2)cc1 |  | 51.8 |  |
| O=C(CSc1nnc(-c2ccccc2)o1)c1cccc(O)c1 |  | 112 |  |
| O=C(CSc1nnc(SCC(=O)c2ccccc2)s1)c1ccccc1 |  | 10.8 | Ki [7]: 6 µM; IC50 [2]: Not Active; inhibition [3]: 12.3%; IC50 [4]: Not Active; inhibition [4]: 33.8%; IC50 [6]: > 30 µM |
| O=C(CSc1nnc(SCC(=O)c2cccc(F)c2)s1)c1cccc(F)c1 |  | 24.6 |  |
| O=C(CSc1nnc(-c2cccnc2)o1)c1ccc(Cl)cc1 | Not Active |  |  |
| COc1ccc(C(=O)CSc2nnc(-c3ccc(OCc4ccccc4)cc3)o2)cc1 | Not Active |  |  |
| O=C(CSc1nnc(SCC(=O)c2cccc(O)c2)s1)c1cccc(O)c1 |  | 20.4 | IC50 [2]: Not Active; inhibition [3]: 4.6%; IC50 [4]: Not Active; inhibition [4]: 42.9%; Ki [5]: 14.3 µM; IC50 [6]: > 30 µM |
| COc1ccccc1C(=O)CSc1nnc(-c2ccc(OCc3ccccc3)cc2)o1 |  | 11.8 | IC50 [2]: Not Active; inhibition [3]: 8.5%; IC50 [4]: Not Active; inhibition [4]: 33%; Ki [5]: 4.36 µM; IC50 [6]: > 30 µM |
